Results published in ChEMBL document CHEMBL4402598, “Design and Synthesis of Bitopic 2-Phenylcyclopropylmethylamine (PCPMA) Derivatives as Selective Dopamine D3 Receptor Ligands” (J Med Chem, 2020).
pIC50, pKi: −log10 of the molar value.

Legend:
[1] = Cmax in ICR mouse at 10 mg/kg, po by LC-MS/MS analysis; type: ADME, organism-based; design: dose 10 mg/kg, route oral; conditions: in vivo
Procedure, shortened: (§1)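 Male ICR mice (6-8 weeks, ~25 g) dosed with compound dissolved in saline, 5 mg/kg iv or 10 mg/kg po, nine animals per group. Samples stored at -80 °C; drug quantified by LC-MS/MS.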

[2] = MRT in ICR mouse at 5 mg/kg, iv by LC-MS/MS analysis; type: ADME, organism-based; conditions: in vivo; procedure, shortened: as §1
[3] = Ratio of drug level in ICR mouse brain to plasma at 5 mg/kg, iv measured after 0.5 hrs by LC-MS/MS analysis; type: ADME, organism-based; conditions: read-out: BPR
Procedure, shortened: (§2)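 Male ICR mice (6-8 weeks, ~25 g) received compound in saline, 5 mg/kg iv or 10 mg/kg po. Brains collected at 0.5 and 2.0 h, saline-washed, weighed, homogenized in cold 50% methanol (1 g:3 mL). Plasma prepared from orbital blood. Samples held at -80 °C; LC-MS/MS quantitation. Brain/plasma ratio calculated from the two concentrations.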

[4] = biological target: T1, 5-hydroxytryptamine receptor 2C (Homo sapiens, UniProt P28335); assay: Antagonist activity at human 5HT2C receptor stably expressed in HEK293 cells co-expressing Gq assessed as inhibition of 5-HT-induced calcium mobilization preincubated for 15 mins followed by 5-HT addition and measured at 1 sec interval for 60 secs by Fluo-4 calcium dye based FLIPR assay; type: functional, cell-based
T1 sequence (P28335 whole entry): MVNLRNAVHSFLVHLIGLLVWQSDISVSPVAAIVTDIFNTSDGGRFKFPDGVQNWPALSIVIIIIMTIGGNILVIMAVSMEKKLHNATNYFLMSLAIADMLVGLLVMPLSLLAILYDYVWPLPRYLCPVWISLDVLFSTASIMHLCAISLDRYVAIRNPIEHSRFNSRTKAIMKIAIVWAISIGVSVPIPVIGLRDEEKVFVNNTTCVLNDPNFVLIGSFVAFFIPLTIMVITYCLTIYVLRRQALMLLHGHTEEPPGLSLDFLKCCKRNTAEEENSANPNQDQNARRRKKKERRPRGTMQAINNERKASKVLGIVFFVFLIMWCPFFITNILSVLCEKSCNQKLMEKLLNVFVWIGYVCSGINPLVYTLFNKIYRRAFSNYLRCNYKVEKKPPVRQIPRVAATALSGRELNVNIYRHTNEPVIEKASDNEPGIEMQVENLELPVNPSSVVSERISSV
Procedure, shortened: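 5-HT2C stably transfected HEK293 cells, loaded with Fluo-4 Direct (HBSS, 20 mM HEPES pH 7.4, 2.5 mM probenecid; 50 min 37 °C, 10 min room temperature). Test compound added, then 5-HT (final 1 nM) 15 min later.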

[5] = Volume of distribution at steady state in ICR mouse at 5 mg/kg, iv by LC-MS/MS analysis; type: ADME, organism-based; conditions: in vivo, read-out: Vdss; procedure, shortened: as §1
[6] = biological target: T2, D(4) dopamine receptor (Homo sapiens, UniProt P21917); assay: Displacement of [3H]-N-methylspiperone from recombinant human D4 receptor stably expressed in HEK cell membranes measured after 90 mins by microbeta scintillation counting method
T2 sequence (P21917 whole entry): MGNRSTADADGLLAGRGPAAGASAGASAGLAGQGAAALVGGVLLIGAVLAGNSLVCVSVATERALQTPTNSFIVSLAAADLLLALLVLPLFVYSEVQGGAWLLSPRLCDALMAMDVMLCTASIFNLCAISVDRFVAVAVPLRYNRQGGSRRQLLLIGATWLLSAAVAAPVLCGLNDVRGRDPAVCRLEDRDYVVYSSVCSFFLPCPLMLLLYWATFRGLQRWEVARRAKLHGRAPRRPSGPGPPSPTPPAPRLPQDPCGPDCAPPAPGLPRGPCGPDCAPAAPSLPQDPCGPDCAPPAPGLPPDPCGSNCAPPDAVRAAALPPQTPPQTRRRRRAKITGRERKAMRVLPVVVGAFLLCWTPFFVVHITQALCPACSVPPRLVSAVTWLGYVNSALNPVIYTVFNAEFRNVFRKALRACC

[7] = biological target: D(2) dopamine receptor (Homo sapiens, UniProt P14416); assay: Displacement of [3H]-N-methylspiperone from recombinant human D2 receptor stably expressed in fibroblast cell membranes measured after 90 mins by microbeta scintillation counting method
[8] = Drug level in ICR mouse brain at 10 mg/kg, po measured after 2 hrs by LC-MS/MS analysis; type: ADME, organism-based; procedure, shortened: as §2
[9] = Drug level in ICR mouse plasma at 10 mg/kg, po measured after 0.5 hrs by LC-MS/MS analysis; type: ADME, organism-based; procedure, shortened: as §2
[10] = biological target: 5-hydroxytryptamine receptor 2A (Homo sapiens, UniProt P28223); assay: Agonist activity at 5HT2A receptor (unknown origin) expressed in HEK293 cells co-expressing Gq assessed as induction of calcium mobilization measured at 1 sec interval for 60 secs by Fluo-4 calcium dye based FLIPR assay; type: cell-based; conditions: hek293, 1 min
[11] = Half life in ICR mouse at 10 mg/kg, po by LC-MS/MS analysis; type: ADME, organism-based; conditions: in vivo; procedure, shortened: as §1
[12] = Ratio of drug level in ICR mouse brain to plasma at 5 mg/kg, iv measured after 2 hrs by LC-MS/MS analysis; type: ADME, organism-based; conditions: read-out: BPR; procedure, shortened: as §2
[13] = Drug level in ICR mouse plasma at 5 mg/kg, iv measured after 2 hrs by LC-MS/MS analysis; type: ADME, organism-based; procedure, shortened: as §2
[14] = Tmax in ICR mouse at 10 mg/kg, po by LC-MS/MS analysis; type: ADME, organism-based; conditions: in vivo; procedure, shortened: as §1
[15] = biological target: T1, 5-hydroxytryptamine receptor 2C; assay: Displacement of [3H]-Mesulergine from recombinant human 5HT2C receptor expressed in HEKT cell membranes measured after 90 mins by microbeta scintillation counting method
[16] = AUC (0 to t) in ICR mouse at 5 mg/kg, iv by LC-MS/MS analysis; type: ADME, organism-based; conditions: in vivo; procedure, shortened: as §1
[17] = Drug level in ICR mouse plasma at 5 mg/kg, iv measured after 0.5 hrs by LC-MS/MS analysis; type: ADME, organism-based; procedure, shortened: as §2
[18] = MRT in ICR mouse at 10 mg/kg, po by LC-MS/MS analysis; type: ADME, organism-based; conditions: in vivo; procedure, shortened: as §1
[19] = Oral bioavailability in ICR mouse at 10 mg/kg by LC-MS/MS analysis; type: ADME, organism-based; conditions: in vivo; procedure, shortened: as §1
[20] = biological target: D(1B) dopamine receptor (Homo sapiens, UniProt P21918); assay: Displacement of [3H]-SCH23390 from recombinant human D5 receptor transiently expressed in HEKT cell membranes measured after 90 mins by microbeta scintillation counting method
[21] = AUC (0 to t) in ICR mouse at 10 mg/kg, po by LC-MS/MS analysis; type: ADME, organism-based; conditions: in vivo; procedure, shortened: as §1
[22] = Drug level in ICR mouse brain at 10 mg/kg, po measured after 0.5 hrs by LC-MS/MS analysis; type: ADME, organism-based; procedure, shortened: as §2
[23] = Ratio of drug level in ICR mouse brain to plasma at 10 mg/kg, po measured after 0.5 hrs by LC-MS/MS analysis; type: ADME, organism-based; conditions: read-out: BPR; procedure, shortened: as §2
[24] = biological target: 5-hydroxytryptamine receptor 2B (Homo sapiens, UniProt P41595); assay: Agonist activity at 5HT2B receptor (unknown origin) expressed in HEK293 cells co-expressing Gq assessed as induction of calcium mobilization measured at 1 sec interval for 60 secs by Fluo-4 calcium dye based FLIPR assay; type: cell-based; conditions: hek293, 1 min
[25] = Drug level in ICR mouse plasma at 10 mg/kg, po measured after 2 hrs by LC-MS/MS analysis; type: ADME, organism-based; procedure, shortened: as §2
[26] = Drug level in ICR mouse brain at 5 mg/kg, iv measured after 0.5 hrs by LC-MS/MS analysis; type: ADME, organism-based; procedure, shortened: as §2
[27] = Half life in ICR mouse at 5 mg/kg, iv by LC-MS/MS analysis; type: ADME, organism-based; conditions: in vivo; procedure, shortened: as §1
[28] = biological target: D(1A) dopamine receptor (Homo sapiens, UniProt P21728); assay: Displacement of [3H]-SCH23390 from recombinant human D1 receptor transiently expressed in HEKT cell membranes measured after 90 mins by microbeta scintillation counting method
[29] = Drug level in ICR mouse brain at 5 mg/kg, iv measured after 2 hrs by LC-MS/MS analysis; type: ADME, organism-based; procedure, shortened: as §2
[30] = Clearance in ICR mouse at 5 mg/kg, iv by LC-MS/MS analysis; type: ADME, organism-based; conditions: in vivo; procedure, shortened: as §1
[31] = Ratio of drug level in ICR mouse brain to plasma at 10 mg/kg, po measured after 2 hrs by LC-MS/MS analysis; type: ADME, organism-based; conditions: read-out: BPR; procedure, shortened: as §2

Chain of 5-hydroxytryptamine receptor 2A (P28223 whole entry): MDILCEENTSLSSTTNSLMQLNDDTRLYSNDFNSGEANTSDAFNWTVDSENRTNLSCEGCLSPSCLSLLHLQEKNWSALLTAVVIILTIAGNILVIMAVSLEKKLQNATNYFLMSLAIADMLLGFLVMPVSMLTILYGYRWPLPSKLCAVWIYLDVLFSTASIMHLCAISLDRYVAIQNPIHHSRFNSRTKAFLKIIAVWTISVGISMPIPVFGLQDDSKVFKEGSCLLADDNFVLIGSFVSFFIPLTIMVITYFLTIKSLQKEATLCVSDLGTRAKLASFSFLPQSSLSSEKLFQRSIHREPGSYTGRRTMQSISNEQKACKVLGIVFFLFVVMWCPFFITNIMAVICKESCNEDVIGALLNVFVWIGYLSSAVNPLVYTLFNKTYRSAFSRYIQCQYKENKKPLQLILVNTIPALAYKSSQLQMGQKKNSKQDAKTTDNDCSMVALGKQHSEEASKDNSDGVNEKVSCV
Chain of D(1A) dopamine receptor (P21728 whole entry): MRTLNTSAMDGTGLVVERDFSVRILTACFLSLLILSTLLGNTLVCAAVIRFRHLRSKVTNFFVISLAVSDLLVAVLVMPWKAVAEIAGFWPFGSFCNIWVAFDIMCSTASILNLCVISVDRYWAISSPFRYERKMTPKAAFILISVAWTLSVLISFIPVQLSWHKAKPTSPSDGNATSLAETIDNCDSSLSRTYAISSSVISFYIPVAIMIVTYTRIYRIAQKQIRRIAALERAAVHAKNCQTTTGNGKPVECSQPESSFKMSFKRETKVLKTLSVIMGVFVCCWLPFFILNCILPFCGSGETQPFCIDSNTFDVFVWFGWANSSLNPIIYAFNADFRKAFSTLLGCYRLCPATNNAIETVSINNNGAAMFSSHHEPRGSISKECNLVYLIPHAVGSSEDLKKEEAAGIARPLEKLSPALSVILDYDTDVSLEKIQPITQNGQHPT
Chain of 5-hydroxytryptamine receptor 2B (P41595 whole entry): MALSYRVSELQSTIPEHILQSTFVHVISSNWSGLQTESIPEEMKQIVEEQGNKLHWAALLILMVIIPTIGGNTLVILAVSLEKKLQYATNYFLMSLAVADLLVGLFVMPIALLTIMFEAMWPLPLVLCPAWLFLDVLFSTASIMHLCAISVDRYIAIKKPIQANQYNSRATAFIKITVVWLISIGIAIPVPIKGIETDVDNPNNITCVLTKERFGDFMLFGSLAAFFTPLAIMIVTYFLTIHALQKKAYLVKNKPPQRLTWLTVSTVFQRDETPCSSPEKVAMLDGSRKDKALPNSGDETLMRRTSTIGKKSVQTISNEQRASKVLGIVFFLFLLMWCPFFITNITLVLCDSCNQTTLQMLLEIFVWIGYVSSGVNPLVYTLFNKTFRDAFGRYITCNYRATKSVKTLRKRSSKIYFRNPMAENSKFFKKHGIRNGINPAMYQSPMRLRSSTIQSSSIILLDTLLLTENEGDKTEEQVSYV
Chain of D(2) dopamine receptor (P14416 whole entry): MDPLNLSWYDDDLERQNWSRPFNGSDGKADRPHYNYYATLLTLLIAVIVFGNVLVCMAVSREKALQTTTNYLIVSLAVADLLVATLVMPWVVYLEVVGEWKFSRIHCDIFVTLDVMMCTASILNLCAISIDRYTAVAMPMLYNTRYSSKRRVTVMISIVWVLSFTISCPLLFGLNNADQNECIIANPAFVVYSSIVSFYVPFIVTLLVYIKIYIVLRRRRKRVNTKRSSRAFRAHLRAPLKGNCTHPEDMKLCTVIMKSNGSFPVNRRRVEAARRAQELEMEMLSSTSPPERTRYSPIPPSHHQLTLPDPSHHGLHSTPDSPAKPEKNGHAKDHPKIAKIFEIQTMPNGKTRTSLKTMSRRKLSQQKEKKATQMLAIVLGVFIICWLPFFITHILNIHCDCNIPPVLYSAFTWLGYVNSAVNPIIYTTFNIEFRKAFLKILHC
Chain of D(1B) dopamine receptor (P21918 whole entry): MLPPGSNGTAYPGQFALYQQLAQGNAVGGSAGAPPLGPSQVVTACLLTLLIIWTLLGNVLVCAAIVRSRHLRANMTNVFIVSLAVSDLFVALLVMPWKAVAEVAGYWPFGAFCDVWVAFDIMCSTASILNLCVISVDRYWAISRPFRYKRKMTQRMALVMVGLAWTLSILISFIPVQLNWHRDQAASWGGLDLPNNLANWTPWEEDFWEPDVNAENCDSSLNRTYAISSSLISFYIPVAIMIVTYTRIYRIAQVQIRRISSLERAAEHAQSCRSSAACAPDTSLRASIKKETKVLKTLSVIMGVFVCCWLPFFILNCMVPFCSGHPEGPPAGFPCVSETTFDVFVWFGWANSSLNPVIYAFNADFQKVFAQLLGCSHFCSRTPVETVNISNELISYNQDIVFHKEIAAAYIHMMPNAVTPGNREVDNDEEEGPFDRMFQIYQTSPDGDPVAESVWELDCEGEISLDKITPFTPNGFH

| SMILES | Cmax [1] [ng/mL] | MRT [2] [h] | Kp at 0.5 h [3] | pIC50 [4] | Vd [5] [L/kg] | pKi [6] | concentration at 2 h [8] [ng/mL] | concentration at 0.5 h [9] [ng/mL] | Activity [10] | half-life [11] [h] | Kp at 2 h [12] | concentration at 2 h [13] [ng/mL] | Tmax [14] [h] | pKi [15] | AUC(0-t) [16] [ng·h/mL] | concentration at 0.5 h [17] [ng/mL] | MRT [18] [h] | bioavailability [19] [%] | pKi [20] | AUC(0-t) [21] [ng·h/mL] | further results |
| --- | --- | --- | --- | --- | --- | --- | --- | --- | --- | --- | --- | --- | --- | --- | --- | --- | --- | --- | --- | --- | --- |
| CCCN(CCCCNC(=O)c1cc2ccccc2[nH]1)C[C@@H]1C[C@H]1c1cccc(Cl)c1Cl.Cl | 63.9 | 3.4 | 3.88 | < 4.52 | 23.8 | 5.98 | 160 | 35.5 | Active | 4.11 | 5.72 | 94.8 | 1 | 6.29 | 629 | 215 | 6 | 34.1 | < 5.30 | 428 | pKi [7]: 6.27; concentration at 0.5 h [22]: 51.3 ng/mL; Kp at 0.5 h [23]: 1.45; Activity [24]: Not Active; concentration at 2 h [25]: 67.7 ng/mL; concentration at 0.5 h [26]: 833 ng/mL; half-life [27]: 3.12 h; pKi [28]: 5.86; concentration at 2 h [29]: 543 ng/mL; clearance [30]: 117 mL/min/kg; Kp at 2 h [31]: 2.36 |
| CCCN(CCCCNC(=O)c1ccc(-c2ccccn2)cc1)C[C@@H]1C[C@H]1c1cc(F)ccc1OC.Cl | 43.2 | 0.415 | 1.19 | 4.84 | 3.13 | 6.24 | 6.57 | 16.8 | Active | 2.64 | 1.53 | 12.7 | 0.25 | 5.95 | 660 | 446 | 3.72 | 3.8 | < 5.30 | 49.5 | pKi [7]: 5.87; concentration at 0.5 h [22]: 8.21 ng/mL; Kp at 0.5 h [23]: 0.49; Activity [24]: Not Active; concentration at 2 h [25]: 8.4 ng/mL; concentration at 0.5 h [26]: 530 ng/mL; half-life [27]: 0.437 h; pKi [28]: 5.31; concentration at 2 h [29]: 19.4 ng/mL; clearance [30]: 126 mL/min/kg; Kp at 2 h [31]: 0.79 |
| CCCN(CCCCNC(=O)c1ccc(-c2ccccn2)cc1)C[C@@H]1C[C@H]1c1cccc(Cl)c1Cl.Cl | 118 | 0.808 | 1.92 | 5.00 | 4.11 | 6.17 | 9.1 | 118 | Active | 2.12 | 1.93 | 118 | 0.5 | 6.38 | 976 | 511 | 2.77 | 13 | < 5.30 | 254 | concentration at 0.5 h [22]: 26.7 ng/mL; Kp at 0.5 h [23]: 0.23; Activity [24]: Not Active; concentration at 2 h [25]: 44.1 ng/mL; concentration at 0.5 h [26]: 980 ng/mL; half-life [27]: 0.576 h; pKi [28]: 5.87; concentration at 2 h [29]: 227 ng/mL; clearance [30]: 84.8 mL/min/kg; Kp at 2 h [31]: 0.207 |
| CCCN(CCCCNC(=O)c1ccc2ccccc2c1)C[C@@H]1C[C@H]1c1cccc(Cl)c1Cl.Cl | 37.3 | 2.58 | 12.7 | 4.79 | 20.8 | 6.09 | 23.2 | 28.4 | Active | 2.08 | 11.1 | 82.6 | 0.25 | 6.37 | 616 | 270 | 2.59 | 6.6 | < 5.30 | 81.1 | pKi [7]: 6.17; concentration at 0.5 h [22]: 23.2 ng/mL; Kp at 0.5 h [23]: 0.82; Activity [24]: Not Active; concentration at 2 h [25]: 16.4 ng/mL; concentration at 0.5 h [26]: 3420 ng/mL; half-life [27]: 1.51 h; pKi [28]: 5.89; concentration at 2 h [29]: 913 ng/mL; clearance [30]: 134 mL/min/kg; Kp at 2 h [31]: 1.61 |
